# Reference: PMC7744997 (Clinical Infectious Diseases: An Official Publication of …, 2020)
# Assays:
# [1] = Laboratory safety in RSV-infected infants; type: in vivo, human
# Summary of the method: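 Clinical laboratory tests were run in RSV-infected infants (>1 to ≤24 months) given oral drug or placebo once daily for 7 days. Abnormalities were graded with the DMID Pediatric Toxicity Tables (November 2007 version). Patients were followed for 28 days after randomisation.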
# [2] = test system: RSV; test: RSV RNA viral load from nasal swabs by qRT-PCR in RSV-infected infants; type: in vivo, respiratory syncytial virus
# Summary of the method: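 Viral load was measured by quantitative real-time RT-PCR on midturbinate nasal swabs, taken over time during 7 days of once-daily oral dosing. After hospital discharge, no samples were taken until the day 7 visit. Results were expressed as median change from baseline.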
compound,measurement,setting,value
CS(=O)(=O)CCCn1c(Cn2c(=O)n(CC(F)(F)F)c3ccncc32)cc2cc(Cl)ccc21 [JNJ-53718678],Eosinophils: Above (treatment-emergent nongraded abnormality),"[1]; Low (cohorts 1a,2a,3a), n=12",4 (33) no. (%)
same,Eosinophils: Below (treatment-emergent nongraded abnormality),"[1]; Low (cohorts 1a,2a,3a), n=12",0 no. (%)
same,Erythrocytes: Above (treatment-emergent nongraded abnormality),"[1]; Low (cohorts 1a,2a,3a), n=12",1 (8) no. (%)
same,Erythrocytes: Below (treatment-emergent nongraded abnormality),"[1]; Low (cohorts 1a,2a,3a), n=12",0 no. (%)
same,Hemoglobin Grade 1 (treatment-emergent worst toxicity grade),"[1]; Low (cohorts 1a,2a,3a), n=12",1 (8) no. (%)
same,Hemoglobin Grade 2 (treatment-emergent worst toxicity grade),"[1]; Low (cohorts 1a,2a,3a), n=12",0 no. (%)
same,Hyperkalemia Grade 1 (treatment-emergent worst toxicity grade),"[1]; Low (cohorts 1a,2a,3a), n=12",4 (33) no. (%)
same,Hyperkalemia Grade 2 (treatment-emergent worst toxicity grade),"[1]; Low (cohorts 1a,2a,3a), n=12",0 no. (%)
same,Hypoglycemia Grade 1 (treatment-emergent worst toxicity grade),"[1]; Low (cohorts 1a,2a,3a), n=12",0 no. (%)
same,Hyponatremia Grade 2 (treatment-emergent worst toxicity grade),"[1]; Low (cohorts 1a,2a,3a), n=12",1 (8) no. (%)
same,Leukocytes: Above (treatment-emergent nongraded abnormality),"[1]; Low (cohorts 1a,2a,3a), n=12",1 (8) no. (%)
same,Lymphocytes: Above (treatment-emergent nongraded abnormality),"[1]; Low (cohorts 1a,2a,3a), n=12",2 (17) no. (%)
same,Lymphocytes: Below (treatment-emergent nongraded abnormality),"[1]; Low (cohorts 1a,2a,3a), n=12",0 no. (%)
same,Eosinophils/leukocytes: Above (treatment-emergent nongraded abnormality),"[1]; Mid (cohorts 1b,2b,3b), n=9",3 (33) no. (%)
same,Eosinophils/leukocytes: Below (treatment-emergent nongraded abnormality),"[1]; Mid (cohorts 1b,2b,3b), n=9",0 no. (%)
same,Lymphocytes/leukocytes: Above (treatment-emergent nongraded abnormality),"[1]; Mid (cohorts 1b,2b,3b), n=9",3 (33) no. (%)
same,Lymphocytes/leukocytes: Below (treatment-emergent nongraded abnormality),"[1]; Mid (cohorts 1b,2b,3b), n=9",1 (11) no. (%)
same,Monocytes/leukocytes: Above (treatment-emergent nongraded abnormality),"[1]; Mid (cohorts 1b,2b,3b), n=9",3 (33) no. (%)
same,Monocytes/leukocytes: Below (treatment-emergent nongraded abnormality),"[1]; Mid (cohorts 1b,2b,3b), n=9",1 (11) no. (%)
same,Neutrophils/leukocytes: Above (treatment-emergent nongraded abnormality),"[1]; Mid (cohorts 1b,2b,3b), n=9",1 (11) no. (%)
same,Neutrophils/leukocytes: Below (treatment-emergent nongraded abnormality),"[1]; Mid (cohorts 1b,2b,3b), n=9",3 (33) no. (%)
same,Eosinophils: Above (treatment-emergent nongraded abnormality),"[1]; Mid (cohorts 1b,2b,3b), n=11",2 (18) no. (%)
same,Eosinophils: Below (treatment-emergent nongraded abnormality),"[1]; Mid (cohorts 1b,2b,3b), n=11",0 no. (%)
same,Lymphocytes: Above (treatment-emergent nongraded abnormality),"[1]; Mid (cohorts 1b,2b,3b), n=11",2 (18) no. (%)
same,Lymphocytes: Below (treatment-emergent nongraded abnormality),"[1]; Mid (cohorts 1b,2b,3b), n=11",0 no. (%)
same,Alkaline phosphatase: Above (treatment-emergent nongraded abnormality),"[1]; Mid (cohorts 1b,2b,3b), n=12",1 (8) no. (%)
same,Alkaline phosphatase: Below (treatment-emergent nongraded abnormality),"[1]; Mid (cohorts 1b,2b,3b), n=12",2 (17) no. (%)
same,Bicarbonate: Above (treatment-emergent nongraded abnormality),"[1]; Mid (cohorts 1b,2b,3b), n=12",2 (17) no. (%)
same,Bicarbonate: Below (treatment-emergent nongraded abnormality),"[1]; Mid (cohorts 1b,2b,3b), n=12",2 (17) no. (%)
same,Chloride: Above (treatment-emergent nongraded abnormality),"[1]; Mid (cohorts 1b,2b,3b), n=12",2 (17) no. (%)
same,Chloride: Below (treatment-emergent nongraded abnormality),"[1]; Mid (cohorts 1b,2b,3b), n=12",1 (8) no. (%)
same,Erythrocytes: Above (treatment-emergent nongraded abnormality),"[1]; Mid (cohorts 1b,2b,3b), n=12",1 (8) no. (%)
same,Erythrocytes: Below (treatment-emergent nongraded abnormality),"[1]; Mid (cohorts 1b,2b,3b), n=12",2 (17) no. (%)
same,Hemoglobin Grade 1 (treatment-emergent worst toxicity grade),"[1]; Mid (cohorts 1b,2b,3b), n=12",1 (8) no. (%)
same,Hemoglobin Grade 2 (treatment-emergent worst toxicity grade),"[1]; Mid (cohorts 1b,2b,3b), n=12",1 (8) no. (%)
same,Hyperkalemia Grade 1 (treatment-emergent worst toxicity grade),"[1]; Mid (cohorts 1b,2b,3b), n=12",3 (25) no. (%)
same,Hyperkalemia Grade 2 (treatment-emergent worst toxicity grade),"[1]; Mid (cohorts 1b,2b,3b), n=12",1 (8.3) no. (%)
same,Hypoglycemia Grade 1 (treatment-emergent worst toxicity grade),"[1]; Mid (cohorts 1b,2b,3b), n=12",0 no. (%)
same,Hyponatremia Grade 2 (treatment-emergent worst toxicity grade),"[1]; Mid (cohorts 1b,2b,3b), n=12",0 no. (%)
same,Leukocytes: Above (treatment-emergent nongraded abnormality),"[1]; Mid (cohorts 1b,2b,3b), n=12",2 (17) no. (%)
same,Urea: Above (treatment-emergent nongraded abnormality),"[1]; Mid (cohorts 1b,2b,3b), n=12",0 no. (%)
same,Urea: Below (treatment-emergent nongraded abnormality),"[1]; Mid (cohorts 1b,2b,3b), n=12",4 (33) no. (%)
same,Urea: Above (treatment-emergent nongraded abnormality),"[1]; Mid-high (cohort 1c), n=3",0 no. (%)
same,Urea: Below (treatment-emergent nongraded abnormality),"[1]; Mid-high (cohort 1c), n=3",0 no. (%)
same,Alkaline phosphatase: Above (treatment-emergent nongraded abnormality),"[1]; Mid-high (cohort 1c), n=4",0 no. (%)
same,Alkaline phosphatase: Below (treatment-emergent nongraded abnormality),"[1]; Mid-high (cohort 1c), n=4",1 (25) no. (%)
same,Bicarbonate: Above (treatment-emergent nongraded abnormality),"[1]; Mid-high (cohort 1c), n=4",0 no. (%)
same,Bicarbonate: Below (treatment-emergent nongraded abnormality),"[1]; Mid-high (cohort 1c), n=4",1 (25) no. (%)
same,Chloride: Above (treatment-emergent nongraded abnormality),"[1]; Mid-high (cohort 1c), n=4",2 (50) no. (%)
same,Chloride: Below (treatment-emergent nongraded abnormality),"[1]; Mid-high (cohort 1c), n=4",0 no. (%)
same,Eosinophils/leukocytes: Above (treatment-emergent nongraded abnormality),"[1]; Mid-high (cohort 1c), n=4",1 (25) no. (%)
same,Eosinophils/leukocytes: Below (treatment-emergent nongraded abnormality),"[1]; Mid-high (cohort 1c), n=4",1 (25) no. (%)
same,Eosinophils: Above (treatment-emergent nongraded abnormality),"[1]; Mid-high (cohort 1c), n=4",1 (25) no. (%)
same,Eosinophils: Below (treatment-emergent nongraded abnormality),"[1]; Mid-high (cohort 1c), n=4",0 no. (%)
same,Erythrocytes: Above (treatment-emergent nongraded abnormality),"[1]; Mid-high (cohort 1c), n=4",2 (50) no. (%)
same,Erythrocytes: Below (treatment-emergent nongraded abnormality),"[1]; Mid-high (cohort 1c), n=4",0 no. (%)
same,Hemoglobin Grade 1 (treatment-emergent worst toxicity grade),"[1]; Mid-high (cohort 1c), n=4",0 no. (%)
same,Hemoglobin Grade 2 (treatment-emergent worst toxicity grade),"[1]; Mid-high (cohort 1c), n=4",0 no. (%)
same,Hyperkalemia Grade 1 (treatment-emergent worst toxicity grade),"[1]; Mid-high (cohort 1c), n=4",2 (50) no. (%)
same,Hyperkalemia Grade 2 (treatment-emergent worst toxicity grade),"[1]; Mid-high (cohort 1c), n=4",0 no. (%)
same,Hypoglycemia Grade 1 (treatment-emergent worst toxicity grade),"[1]; Mid-high (cohort 1c), n=4",0 no. (%)
same,Hyponatremia Grade 2 (treatment-emergent worst toxicity grade),"[1]; Mid-high (cohort 1c), n=4",1 (25) no. (%)
same,Leukocytes: Above (treatment-emergent nongraded abnormality),"[1]; Mid-high (cohort 1c), n=4",0 no. (%)
same,Lymphocytes/leukocytes: Above (treatment-emergent nongraded abnormality),"[1]; Mid-high (cohort 1c), n=4",0 no. (%)
same,Lymphocytes/leukocytes: Below (treatment-emergent nongraded abnormality),"[1]; Mid-high (cohort 1c), n=4",0 no. (%)
same,Lymphocytes: Above (treatment-emergent nongraded abnormality),"[1]; Mid-high (cohort 1c), n=4",1 (25) no. (%)
same,Lymphocytes: Below (treatment-emergent nongraded abnormality),"[1]; Mid-high (cohort 1c), n=4",0 no. (%)
same,Monocytes/leukocytes: Above (treatment-emergent nongraded abnormality),"[1]; Mid-high (cohort 1c), n=4",0 no. (%)
same,Monocytes/leukocytes: Below (treatment-emergent nongraded abnormality),"[1]; Mid-high (cohort 1c), n=4",0 no. (%)
same,Neutrophils/leukocytes: Above (treatment-emergent nongraded abnormality),"[1]; Mid-high (cohort 1c), n=4",0 no. (%)
same,Neutrophils/leukocytes: Below (treatment-emergent nongraded abnormality),"[1]; Mid-high (cohort 1c), n=4",0 no. (%)
same,Dose-response relationship for antiviral effects,[2]; across JNJ-8678 dose levels,no clear dose-response relationship was observed
same,Reduction in viral load compared with placebo,[2]; all doses combined,greater reduction in viral load with JNJ-8678 than placebo
same,Median RSV viral load change from baseline,"[2]; by day 3, all JNJ-8678 doses combined",−1.98 log10 copies/mL
